# Experimental data taken from ChEMBL document CHEMBL4715923, “Investigation on the Anticancer Activity of Symmetric and Unsymmetric Cyclic Sulfamides” (ACS Med Chem Lett, 2021).
# Active and inactive are the calls of the source. The rule behind the calls is not given here.
# Legend:
# [1] = system: Panel NCI-60 (60 carcinoma cell lines); assay: Cytotoxicity against human Panel NCI-60 (60 carcinoma cell lines) assessed as reduction in cell growth incubated for 48 hrs by SRB assay; type: functional, cell-based
# Method in brief: (§1)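 Cells kept in RPMI 1640 with 5% FBS and 2 mM L-glutamine at 37 °C in 5% CO2, periodically tested for Mycoplasma. After plating, cells were held 1 day without drug, and time-zero plates were read. Compounds in DMSO were added at 10^-4 to 10^-8 M (five 10-fold steps), with DMSO-only controls, for 48 h. Cells were then TCA-fixed and stained with sulforhodamine B, and absorbance was read. GI50 was derived from time-zero, control and treated absorbances; LC50 is the mean of two independent experiments.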
# RPMI-8226 = assay: Cytotoxicity against human RPMI-8226 cells assessed as reduction in cell growth incubated for 48 hrs by SRB assay; type: functional, cell-based; method in brief: as §1
# Coagulation factor X = Coagulation factor X (Homo sapiens, UniProt P00742); assay: Inhibition of human factor Xa using […] as substrate by chromogenic assay
# HCT-116 = assay: Cytotoxicity against human HCT-116 cells assessed as reduction in cell growth incubated for 48 hrs by SRB assay; type: functional, cell-based; method in brief: as §1
# SF-295 = assay: Cytotoxicity against human SF-295 cells assessed as reduction in cell growth incubated for 48 hrs by SRB assay; type: functional, cell-based; method in brief: as §1
# OVCAR-4 = assay: Cytotoxicity against human OVCAR-4 cells assessed as reduction in cell growth incubated for 48 hrs by SRB assay; type: functional, cell-based; method in brief: as §1
# PC-3 = assay: Cytotoxicity against human PC-3 cells assessed as reduction in cell growth incubated for 48 hrs by SRB assay; type: functional, cell-based; method in brief: as §1
# MDA-MB-468 = assay: Cytotoxicity against human MDA-MB-468 cells assessed as reduction in cell growth incubated for 48 hrs by SRB assay; type: functional, cell-based; method in brief: as §1
# A549 [2] = assay: Cytotoxicity against human A549 cells assessed as loss of cell morphological changes at 1 uM; type: functional, cell-based
# Method in brief: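 A549 cells grown overnight were exposed to 1 μM compound or DMSO vehicle, and changes in cell morphology were recorded.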
# A549 [3] = assay: Cytotoxicity against human A549 cells assessed as reduction in cell growth at 10 uM incubated for 36 hrs by MTT assay relative to control; type: functional
# Method in brief: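 A549 cells were treated with 10 μM compound or DMSO vehicle, and growth inhibition was followed over time, with a 36 h time point.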
# A549 [4] = assay: Inhibition of cell migration in human A549 cells incubated for 24 hrs by phase contrast microscopy based relative wound healing/cell migration assay to control; type: functional; settings: dose 0-50 µM
# Method in brief: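 Scratches were made in A549 monolayers. Cells were then grown in medium containing compound (0–50 μM) or DMSO vehicle, and wound closure was imaged by phase-contrast microscopy.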
# A549 [5] = assay: Induction of cell cycle arrest in human A549 cells assessed as increase in subG1 phase accumulation incubated for 48 hrs by PI based flow cytometry; type: functional
# Method in brief: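 A549 cells were exposed for 48 h, stained with propidium iodide and analysed by flow cytometry for cell cycle distribution and the sub-G1 (dead cell) fraction.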
# A549 [6] = assay: Induction of apoptosis in human A549 cells assessed as effect on caspase activation; type: functional, cell-based
# A549 [7] = assay: Induction of cellular senescence in human A549 cells assessed as increase in SA-beta-Gal accumulation in cells at 10 to 50 uM incubated for overnight by microscopic analysis; type: functional, cell-based; settings: dose 10-50 µM
# A549 [8] = assay: Inhibition of colony formation in human A549 cells grown under anchorage-independent soft-agar condition incubated for 9 days and subsequent media replenishment for every 3 days by crystal violet staining based light microscopy assay; settings: dose 10-50 µM, time 9.0 day
# Chain of Coagulation factor X (P00742 41-179 limits assumed): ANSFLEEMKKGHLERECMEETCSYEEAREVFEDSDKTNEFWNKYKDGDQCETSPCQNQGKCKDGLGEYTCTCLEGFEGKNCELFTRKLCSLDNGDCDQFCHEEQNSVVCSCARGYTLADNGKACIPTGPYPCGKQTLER
# Chain of Coagulation factor X (P00742 235-488 limits assumed): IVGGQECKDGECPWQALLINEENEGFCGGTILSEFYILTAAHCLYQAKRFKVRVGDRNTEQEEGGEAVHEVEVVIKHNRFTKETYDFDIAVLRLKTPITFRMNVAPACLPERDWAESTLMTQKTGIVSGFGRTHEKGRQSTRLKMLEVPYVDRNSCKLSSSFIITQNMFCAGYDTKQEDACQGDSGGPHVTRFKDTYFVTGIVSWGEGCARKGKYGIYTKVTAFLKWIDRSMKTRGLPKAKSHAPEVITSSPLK
smiles,measurement,setting,value
O=S1(=O)N(Cc2ccccc2)[C@@H](Cc2ccccc2)[C@H](O)[C@H](O)[C@H](Cc2ccccc2)N1Cc1ccccc1,inhibition,[1],Active
same,inhibition,RPMI-8226,Active
O=S1(=O)N(Cc2ccccc2)[C@@H](Cc2ccccc2)[C@@H]2O[C@@H]2[C@H](Cc2ccccc2)N1Cc1ccccc1,inhibition,[1],Active
same,inhibition,RPMI-8226,Active
CC(=N)N1CCC(Oc2ccc3c(c2)C(=O)NS(=O)(=O)N3Cc2ccc3ccc(C(=N)N)cc3c2)CC1,IC50,Coagulation factor X,0.4 nM
O=S1(=O)N(Cc2ccccc2)[C@@H](Cc2ccccc2)C=C[C@H](Cc2ccccc2)N1Cc1ccccc1,inhibition,HCT-116,Active
same,inhibition,SF-295,Active
same,inhibition,OVCAR-4,Active
same,inhibition,PC-3,Active
same,inhibition,MDA-MB-468,Active
same,Activity,A549 [2],Active
same,inhibition at 10 µM,A549 [3],50%
same,inhibition (INH),A549 [4],50%
same,Activity,A549 [5],Active
same,Activity,A549 [6],inactive
same,Activity,A549 [7],Active
same,inhibition,A549 [8],Dose-dependent effect
O=S1(=O)N(Cc2ccccc2)[C@H](Cc2ccccc2)[C@H](O)[C@H](O)[C@@H](Cc2ccccc2)N1Cc1ccccc1,inhibition,[1],Active
same,inhibition,RPMI-8226,Active
